Measured values as given in ChEMBL document CHEMBL1151332, “A new prenylated flavonol from the roots of Sophora flavescens” (J Nat Prod, 1998).
In brackets after ≈: the same amount, converted by molar mass. Activity calls are given as the source filed them. The rule behind the calls is not given here.

Experiments:
Human alphaherpesvirus 1 = assay: Antiviral activity against HSV1 in african green monkey Vero cells assessed as virus-induced cytopathic effect after 3 days by MTT assay; type: functional, organism-based; details: Human alphaherpesvirus 1, Vero, 72 h
In short: (§1)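 Vero cells seeded at 3 × 10³/well and grown 3-4 days to a confluent monolayer, washed, then infected with virus diluted in DME plus 2% FBS at a dose equal to 50% cell culture inhibitory dose (CCID50) for 60 min at 37 °C. Inoculum removed; medium with graded sample concentrations (below 300 µg/mL) added in duplicate; 3 days at 37 °C, 5% CO2. MTT read-out; EC50 = concentration inhibiting virus-induced CPE by 50%.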

Human alphaherpesvirus 2 = assay: Antiviral activity against HSV2 in african green monkey Vero cells assessed as virus-induced cytopathic effect after 3 days by MTT assay; type: functional, organism-based; details: for EC50: Human alphaherpesvirus 2, Vero, 72 h; in short: as §1

SMILES	EC50 (Human alphaherpesvirus 1) [µg/mL]	Activity (Human alphaherpesvirus 2)	EC50 (Human alphaherpesvirus 2) [µg/mL]
C=C(C)[C@H](CC=C(C)C)Cc1c(O)cc(OC)c(C(=O)/C=C/c2ccc(O)cc2O)c1O [KURAIDIN]	> 300	inactive	–
C=C(C)[C@H](CCC(C)(C)O)Cc1c(O)cc(OC)c2c1O[C@H](c1ccc(O)cc1O)CC2=O [KURARINOL]	60 (≈ 131 µM)	–	44 (≈ 96.4 µM)
C=C(C)[C@H](CCC(C)(C)O)Cc1c(O)cc(OC)c2c1O[C@H](c1ccc(O)cc1O)[C@@H](O)C2=O [KUSHENOL H]	> 300	–	162 (≈ 343 µM)
C=C(C)[C@H](CCC(C)(C)O)Cc1c(O)cc(OC)c2c1O[C@H](c1ccc(O)cc1O)[C@H](O)C2=O [KUSHENOL K]	> 300	–	147 (≈ 311 µM)
COc1cc(O)c(CC=C(C)C)c2oc(-c3ccc(O)cc3)c(O)c(=O)c12 [SOPHOFLAVESCENOL]	> 300	inactive	–
OC[C@H]1O[C@@H](Oc2ccc3c(c2)OC[C@H]2c4cc5c(cc4O[C@@H]32)OCO5)[C@H](O)[C@@H](O)[C@@H]1O [TRIFOLIRHIZIN]	> 300	inactive	–
